# In ChEMBL document CHEMBL4400518, “Synthesis, antimicrobial and cytotoxic activities, and molecular docking studies of N-arylsulfonylindoles containing an aminoguanidine, a semicarbazide, and a thiosemicarbazide moiety” (Eur J Med Chem, 2019):
# Assays:
# Assay type in all cases: functional
# Bacillus subtilis = assay: Antibacterial activity against Bacillus subtilis CMCC 63501 measured after 24 hrs by ELISA; conditions: CMCC 63501, 24 h
# In short: (§1)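 Broth microdilution MIC. Mid-log bacteria in MHB or TSB diluted 1000-fold, inoculated at 10^5 CFU/mL. Compounds added from DMSO stocks; final DMSO at most 0.05%. Incubation 24 h at 37 °C. Growth read as absorbance at 630 nm. MIC taken as the lowest concentration giving complete growth inhibition. Three independent experiments.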
# Staphylococcus aureus [1] = assay: Antibacterial activity against Staphylococcus aureus CMCC(B) 26003 measured after 24 hrs by ELISA; conditions: CMCC(B) 26003, 24 h; in short: as §1
# Streptococcus pyogenes = assay: Antibacterial activity against Streptococcus pyogenes CMCC 32067 measured after 24 hrs by ELISA; conditions: CMCC 32067, 24 h; in short: as §1
# Streptococcus pneumoniae = assay: Antibacterial activity against Streptococcus pneumoniae CMCC 31968 measured after 24 hrs by ELISA; conditions: CMCC 31968, 24 h
# Pseudomonas aeruginosa [2] = assay: Antibacterial activity against Pseudomonas aeruginosa CMCC 10104 measured after 24 hrs by ELISA; conditions: CMCC 10104, 24 h; in short: as §1
# Enterococcus faecalis = assay: Antibacterial activity against Enterococcus faecalis CMCC 29212 measured after 24 hrs by ELISA; conditions: CMCC 29212, 24 h; in short: as §1
# Escherichia coli [3] = assay: Antibacterial activity against Escherichia coli CMCC 44568 measured after 24 hrs by ELISA; conditions: CMCC 44568, 24 h; in short: as §1
# Pseudomonas aeruginosa [4] = assay: Antibacterial activity against Pseudomonas aeruginosa CMCC 27853 measured after 24 hrs by ELISA; conditions: CMCC 27853, 24 h; in short: as §1
# Staphylococcus aureus [5] = assay: Antibacterial activity against Staphylococcus aureus CMCC 25923 measured after 24 hrs by ELISA; conditions: CMCC 25923, 24 h; in short: as §1
# Escherichia coli [6] = assay: Antibacterial activity against Escherichia coli CMCC 25922 measured after 24 hrs by ELISA; conditions: CMCC 25922, 24 h; in short: as §1
# Staphylococcus aureus [7] = assay: Antibacterial activity against methicillin-resistant Staphylococcus aureus ATCC 43300 measured after 24 hrs by ELISA; conditions: ATCC 43300, 24 h
# In short: (§2)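 Broth serial dilution MIC. Mid-log bacteria in Mueller-Hinton or Tryptone Soya broth, diluted 1000-fold and inoculated at 10^5 CFU/mL. Compounds from DMSO stock, final DMSO ≤0.05%. Incubated 24 h at 37 °C; growth read as absorbance at 630 nm. MIC is the lowest concentration giving complete growth inhibition. Three independent experiments.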
# Staphylococcus aureus [8] = assay: Antibacterial activity against methicillin-resistant Staphylococcus aureus ATCC 33591 measured after 24 hrs by ELISA; conditions: ATCC 33591, 24 h; in short: as §2
# Pseudomonas aeruginosa [9] = assay: Antibacterial activity against multidrug-resistant Pseudomonas aeruginosa ATCC BAA-2111 measured after 24 hrs by ELISA; conditions: ATCC BAA-2111, 24 h; in short: as §2
# Escherichia coli [10] = assay: Antibacterial activity against multidrug-resistant Escherichia coli ATCC BAA-196 measured after 24 hrs by ELISA; conditions: ATCC BAA-196, 24 h; in short: as §2
Compound,MIC (Bacillus subtilis) [µM],MIC (Staphylococcus aureus [1]) [µM],MIC (Streptococcus pyogenes) [µM],MIC (Streptococcus pneumoniae) [µM],MIC (Pseudomonas aeruginosa [2]) [µM],MIC (Enterococcus faecalis) [µM],MIC (Escherichia coli [3]) [µM],MIC (Pseudomonas aeruginosa [4]) [µM],MIC (Staphylococcus aureus [5]) [µM],MIC (Escherichia coli [6]) [µM],MIC (Staphylococcus aureus [7]) [µM],MIC (Staphylococcus aureus [8]) [µM],MIC (Pseudomonas aeruginosa [9]) [µM],MIC (Escherichia coli [10]) [µM]
C/C(=N/NC(=N)N)c1cn(S(=O)(=O)c2ccccc2)c2ccccc12,22.5,22.5,22.5,1.4,45.1,45.1,11.3,90.1,22.5,45.1,–,–,–,–
COc1c(N2CCNC(C)C2)c(F)cc2c(=O)c(C(=O)O)cn(C3CC3)c12 (stereo not drawn) [GATIFLOXACIN],5.33,0.33,> 341,> 341,5.33,2.67,0.33,5.33,0.33,0.33,1.33,0.67,2.66,1.33
COc1c(N2C[C@@H]3CCCN[C@@H]3C2)c(F)cc2c(=O)c(C(=O)O)cn(C3CC3)c12 [MOXIFLOXACIN],–,0.31,> 319,> 319,9.98,–,0.31,–,0.31,0.31,1.25,0.62,–,1.25
Cc1onc(-c2ccccc2)c1C(=O)N[C@@H]1C(=O)N2[C@@H]1SC(C)(C)[C@@H]2C(=O)O [OXACILLIN],> 319,0.31,> 319,> 319,> 319,319,> 319,> 319,0.31,319,160,19.9,–,–
CC1(C)S[C@@H]2[C@H](NC(=O)Cc3ccccc3)C(=O)N2[C@H]1C(=O)O [PENICILLIN G],383,0.37,> 383,> 383,95.8,383,> 383,> 383,0.37,383,95.8,> 95.8,–,–
